In ChEMBL document CHEMBL1153939, “Novel antagonists of serotonin-4 receptors: synthesis and biological evaluation of pyrrolothienopyrazines” (Bioorg Med Chem, 2009):

Key:
Mus musculus [1] = test: Antinociceptive activity against acetic acid-induced writhing in NMRI mouse assessed as number of stretches at 30 mg/kg, ip by writhing test; type: functional; settings: route intraperitoneal
Procedure, shortened: (§1)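 Groups of 8 male NMRI mice (20–24 g). Compound or reference given ip in saline (10 mL/kg) 15 min before ip 0.6% aqueous acetic acid (10 mL/kg). Stretches (back arching, pelvic rotation, hind-limb extension) counted over 10 min, beginning 10 min after acid. ANOVA + Fisher PLSD versus control.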

[2] = target: T1, 5-hydroxytryptamine receptor 3A (Homo sapiens, UniProt P46098); test: Binding affinity at 5HT3 receptor
T1 sequence (P46098 whole entry): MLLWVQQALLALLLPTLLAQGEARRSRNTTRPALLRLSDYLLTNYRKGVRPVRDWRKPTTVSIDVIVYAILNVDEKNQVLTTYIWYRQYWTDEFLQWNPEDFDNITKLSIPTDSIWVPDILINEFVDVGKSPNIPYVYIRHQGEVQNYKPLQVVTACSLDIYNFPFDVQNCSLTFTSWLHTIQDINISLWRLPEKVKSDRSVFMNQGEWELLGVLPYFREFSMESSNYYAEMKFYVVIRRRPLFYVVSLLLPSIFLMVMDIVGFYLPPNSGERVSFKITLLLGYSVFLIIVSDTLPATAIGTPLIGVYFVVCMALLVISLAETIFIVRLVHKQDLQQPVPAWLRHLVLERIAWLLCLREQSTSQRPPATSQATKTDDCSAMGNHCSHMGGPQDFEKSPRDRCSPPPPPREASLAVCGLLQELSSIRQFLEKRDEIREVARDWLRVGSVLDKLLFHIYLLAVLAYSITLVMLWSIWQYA

Mus musculus [3] = test: Antinociceptive activity against acetic acid-induced writhing in NMRI mouse assessed as number of stretches at 1 mg/kg, ip by writhing test; type: functional; settings: route intraperitoneal; procedure, shortened: as §1
Mus musculus [4] = test: Antinociceptive activity against acetic acid-induced writhing in NMRI mouse assessed as number of stretches at 0.01 mg/kg, ip by writhing test; type: functional; settings: route intraperitoneal; procedure, shortened: as §1
Mus musculus [5] = test: Antinociceptive activity against acetic acid-induced writhing in NMRI mouse assessed as number of stretches at 0.1 mg/kg, ip by writhing test; type: functional; settings: route intraperitoneal; procedure, shortened: as §1
[6] = target: 5-hydroxytryptamine receptor 4 (Cavia porcellus, UniProt O70528); test: Displacement of [3H]GR-113808 from 5HT4 receptor in guinea pig striatum membrane; type: cell membranes
Procedure, shortened: (§2)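 Guinea pig membranes (15 µg protein/mL) incubated 30 min at 37 °C with 0.6 nM [3H]GR113808 in 50 mM HEPES, pH 7.4, with fixed test concentrations. Nonspecific binding defined with 10 µM serotonin.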

[7] = target: T1, 5-hydroxytryptamine receptor 3A; test: Displacement of [3H]granisetron form 5HT3 receptor in hybrid […] cells; type: cell-based
Procedure, shortened: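 NG108-15 cell membranes (0.5 mg protein/mL) incubated 60 min at 25 °C with 1 nM [3H]granisetron in 50 mM Tris-HCl, pH 7.4, plus 25 mM NaCl. Percent inhibition measured at 10^-6 and 10^-7 M; for some compounds Ki calculated from 8–10-point inhibition curves (Ki ± SEM).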

[8] = target: 5-hydroxytryptamine receptor 6 (Homo sapiens, UniProt P50406); test: Displacement of [3H]LSD form human recombinant 5HT6 receptor
Procedure, shortened: (§3)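 Membranes from sf9 cells expressing human 5-HT6 (14 µg/mL) or 5-HT7 (38 µg/mL) incubated 90 min at 27 °C with 2 nM [3H]LSD in 50 mM Tris-HCl containing 10 mM MgSO4 and 0.5 mM EDTA. Nonspecific binding defined with clozapine (10 and 250 µM).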

[9] = target: 5-hydroxytryptamine receptor 2A (Homo sapiens, UniProt P28223); test: Displacement of [3H]ketanserin form human recombinant 5HT2A receptor
[10] = target: 5-hydroxytryptamine receptor 4 (Cavia porcellus) (UniProt O70528); test: Displacement of [3H]GR-113808 from 5HT4 receptor in guinea pig striatum membrane at 1 uM; type: cell membranes; procedure, shortened: as §2
[11] = target: T1, 5-hydroxytryptamine receptor 3A; test: Displacement of [3H]granisetron from human recombinant 5HT3 receptor
[12] = target: 5-hydroxytryptamine receptor 7 (Homo sapiens, UniProt P34969); test: Displacement of [3H]LSD form human recombinant 5HT7 receptor; procedure, shortened: as §3
[13] = target: 5-hydroxytryptamine receptor 2B (Homo sapiens, UniProt P41595); test: Displacement of [3H]mesulergine from human recombinant 5HT2B receptor
[14] = target: 5-hydroxytryptamine receptor 4 (Cavia porcellus) (UniProt O70528); test: Displacement of [3H]GR-113808 from 5HT4 receptor in guinea pig striatum membrane at 10 nM; type: cell membranes; procedure, shortened: as §2
[15] = target: T2, 5-hydroxytryptamine receptor 2C (Homo sapiens, UniProt P28335); test: Displacement of [3H]mesulergine from human recombinant 5HT2C receptor
T2 sequence (P28335 whole entry): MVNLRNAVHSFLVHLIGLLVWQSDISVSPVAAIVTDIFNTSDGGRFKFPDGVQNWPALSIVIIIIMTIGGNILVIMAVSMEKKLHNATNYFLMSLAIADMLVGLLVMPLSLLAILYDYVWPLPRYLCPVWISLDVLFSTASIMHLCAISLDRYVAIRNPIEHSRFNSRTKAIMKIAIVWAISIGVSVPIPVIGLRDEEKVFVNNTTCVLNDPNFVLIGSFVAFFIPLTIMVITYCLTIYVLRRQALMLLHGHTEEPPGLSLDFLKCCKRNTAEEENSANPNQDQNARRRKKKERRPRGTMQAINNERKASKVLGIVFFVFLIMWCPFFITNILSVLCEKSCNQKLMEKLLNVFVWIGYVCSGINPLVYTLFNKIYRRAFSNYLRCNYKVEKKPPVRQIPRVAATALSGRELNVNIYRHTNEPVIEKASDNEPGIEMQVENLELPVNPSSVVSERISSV

[16] = target: T3, 5-hydroxytryptamine receptor 1A (Homo sapiens, UniProt P08908); test: Displacement of [3H]8OH-DPAT from human recombinant 5HT1A receptor
T3 sequence (P08908 whole entry): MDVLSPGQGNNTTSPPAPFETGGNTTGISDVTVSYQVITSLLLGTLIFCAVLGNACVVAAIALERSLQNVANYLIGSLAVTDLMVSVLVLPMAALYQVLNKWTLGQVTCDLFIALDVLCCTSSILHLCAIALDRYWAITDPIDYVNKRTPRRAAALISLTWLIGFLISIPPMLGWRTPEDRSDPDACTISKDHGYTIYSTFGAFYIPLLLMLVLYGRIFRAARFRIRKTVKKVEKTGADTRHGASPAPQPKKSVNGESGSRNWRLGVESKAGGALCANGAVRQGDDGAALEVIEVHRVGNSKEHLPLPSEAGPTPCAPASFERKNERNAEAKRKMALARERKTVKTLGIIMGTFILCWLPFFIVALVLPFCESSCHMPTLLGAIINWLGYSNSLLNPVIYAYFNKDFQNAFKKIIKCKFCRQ

Mus musculus [17] = test: Acute toxicity in NMRI mouse assessed as behavioral changes at 5 mg/kg, ip by CNS activity test; type: organism-based, Central nervous system; set-up: dose 5 mg/kg, route intraperitoneal; settings: in vivo
Procedure, shortened: (§4)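 Male NMRI mice (20–24 g) given ip drug in saline (10 mL/kg), groups of 4. Behavioural and neurological changes scored against controls by a standardized observation technique at 30 min, 3 h and 24 h post-dose. Approximate LD50 derived from deaths counted at 24 h.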

[18] = target: 5-hydroxytryptamine receptor 4 (Homo sapiens, UniProt Q13639); test: Binding affinity at 5HT4 receptor
Mus musculus [19] = test: Acute toxicity in NMRI mouse assessed as behavioral changes at 25 mg/kg, ip by CNS activity test; type: organism-based, Central nervous system; set-up: dose 25 mg/kg, route intraperitoneal; settings: in vivo; procedure, shortened: as §4
Mus musculus [20] = test: Antinociceptive activity against acetic acid-induced writhing in NMRI mouse assessed as number of stretches at 5 mg/kg, ip by writhing test; type: functional; settings: route intraperitoneal; procedure, shortened: as §1
Mus musculus [21] = test: Inhibition of scopolamine-induced immediate working memory deficit in NMRI mouse at 1 mg/kg, ip by Y-maze test relative to control; type: functional; set-up: scale not given: the % may be the effect or the level left; settings: route intraperitoneal
Procedure, shortened: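 Spontaneous alternation in male NMRI mice. Scopolamine 1 mg/kg ip in saline induces the working-memory deficit; groups are saline+saline, saline+scopolamine, drug+saline and drug+scopolamine. Alternation % = actual alternations/(total arm entries − 2) × 100. ANOVA plus Fisher PLSD, p<0.05.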

Mus musculus [22] = test: Analgesic activity in NMRI mouse assessed as reaction time taken to lick fore paw at 8 mg/kg, ip after 30 mins of administration by hot plate test; type: functional; settings: route intraperitoneal
Procedure, shortened: (§5)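 Hot plate at 55 °C, male NMRI mice (20–24 g), groups of 10. Drug given ip in saline (10 mL/kg). Baseline latency to forepaw licking taken twice before dosing, and mice had to respond within 4–12 s. Latency read at 15 and 30 min after injection, with a 30 s cutoff. Data as mean ± SEM, ANOVA plus Fisher PLSD.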

Mus musculus [23] = test: Analgesic activity in NMRI mouse assessed as reaction time taken to lick fore paw at 8 mg/kg, ip after 15 mins of administration by hot plate test; type: functional; settings: route intraperitoneal; procedure, shortened: as §5

Sequence of 5-hydroxytryptamine receptor 4 (Cavia porcellus) (O70528 whole entry): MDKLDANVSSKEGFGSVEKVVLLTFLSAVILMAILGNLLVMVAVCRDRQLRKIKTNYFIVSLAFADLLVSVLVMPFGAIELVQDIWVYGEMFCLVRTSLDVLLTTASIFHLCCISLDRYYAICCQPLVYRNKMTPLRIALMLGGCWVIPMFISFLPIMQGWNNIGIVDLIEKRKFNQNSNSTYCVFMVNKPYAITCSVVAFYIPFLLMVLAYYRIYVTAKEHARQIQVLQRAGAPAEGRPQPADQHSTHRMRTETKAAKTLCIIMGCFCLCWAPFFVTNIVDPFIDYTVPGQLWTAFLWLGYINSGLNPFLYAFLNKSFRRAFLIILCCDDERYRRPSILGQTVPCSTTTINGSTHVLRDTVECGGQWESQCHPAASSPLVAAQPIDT
Sequence of 5-hydroxytryptamine receptor 4 (Cavia porcellus, UniProt O70528) (O70528 whole entry): as above
Sequence of 5-hydroxytryptamine receptor 4 (Homo sapiens, UniProt Q13639) (Q13639 whole entry): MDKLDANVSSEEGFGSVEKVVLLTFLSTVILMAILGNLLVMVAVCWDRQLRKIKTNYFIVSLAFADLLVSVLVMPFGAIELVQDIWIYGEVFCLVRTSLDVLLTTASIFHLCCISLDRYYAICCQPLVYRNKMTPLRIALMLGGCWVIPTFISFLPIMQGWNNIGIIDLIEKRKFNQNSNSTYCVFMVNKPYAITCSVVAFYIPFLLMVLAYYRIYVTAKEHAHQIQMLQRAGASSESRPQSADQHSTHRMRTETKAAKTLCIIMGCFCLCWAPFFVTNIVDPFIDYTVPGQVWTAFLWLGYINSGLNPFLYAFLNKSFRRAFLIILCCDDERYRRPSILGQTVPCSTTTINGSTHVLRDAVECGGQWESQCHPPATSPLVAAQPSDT
Sequence of 5-hydroxytryptamine receptor 7 (P34969 whole entry): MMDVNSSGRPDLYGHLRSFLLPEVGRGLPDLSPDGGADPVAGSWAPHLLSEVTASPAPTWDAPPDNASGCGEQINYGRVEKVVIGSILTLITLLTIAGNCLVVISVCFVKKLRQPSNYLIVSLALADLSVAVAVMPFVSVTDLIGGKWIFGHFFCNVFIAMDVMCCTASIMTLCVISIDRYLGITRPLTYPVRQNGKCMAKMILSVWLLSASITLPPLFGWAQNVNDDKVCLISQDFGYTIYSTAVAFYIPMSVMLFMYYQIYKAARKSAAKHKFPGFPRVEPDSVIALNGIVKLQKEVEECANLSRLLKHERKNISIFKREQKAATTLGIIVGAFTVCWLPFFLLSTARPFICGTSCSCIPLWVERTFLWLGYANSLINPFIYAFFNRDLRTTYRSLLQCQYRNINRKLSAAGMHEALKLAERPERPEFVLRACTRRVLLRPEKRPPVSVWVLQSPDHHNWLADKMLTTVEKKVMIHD
Sequence of 5-hydroxytryptamine receptor 2A (P28223 whole entry): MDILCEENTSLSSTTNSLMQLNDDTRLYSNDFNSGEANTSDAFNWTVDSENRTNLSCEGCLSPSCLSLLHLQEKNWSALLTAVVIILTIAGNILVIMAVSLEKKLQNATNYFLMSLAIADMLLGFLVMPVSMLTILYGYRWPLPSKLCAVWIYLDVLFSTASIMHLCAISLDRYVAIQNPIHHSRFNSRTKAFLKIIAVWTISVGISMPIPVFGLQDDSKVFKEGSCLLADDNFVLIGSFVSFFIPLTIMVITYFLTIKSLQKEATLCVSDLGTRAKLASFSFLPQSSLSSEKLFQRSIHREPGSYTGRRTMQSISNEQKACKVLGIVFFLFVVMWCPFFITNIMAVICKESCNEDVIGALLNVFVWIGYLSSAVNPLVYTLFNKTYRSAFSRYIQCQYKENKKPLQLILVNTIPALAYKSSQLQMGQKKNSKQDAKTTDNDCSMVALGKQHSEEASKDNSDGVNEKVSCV
Sequence of 5-hydroxytryptamine receptor 6 (P50406 whole entry): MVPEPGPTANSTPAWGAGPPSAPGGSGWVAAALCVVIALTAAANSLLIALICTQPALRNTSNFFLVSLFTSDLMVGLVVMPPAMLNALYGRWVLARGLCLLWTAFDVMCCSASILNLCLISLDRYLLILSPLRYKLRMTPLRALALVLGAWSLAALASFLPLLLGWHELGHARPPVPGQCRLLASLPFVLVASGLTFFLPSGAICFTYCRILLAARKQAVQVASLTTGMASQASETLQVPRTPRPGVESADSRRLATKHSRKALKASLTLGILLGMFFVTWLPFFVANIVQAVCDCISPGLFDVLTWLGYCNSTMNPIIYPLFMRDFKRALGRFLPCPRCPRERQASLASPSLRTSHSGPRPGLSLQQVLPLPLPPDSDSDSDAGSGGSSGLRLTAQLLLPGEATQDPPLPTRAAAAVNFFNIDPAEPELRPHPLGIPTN
Sequence of 5-hydroxytryptamine receptor 2B (P41595 whole entry): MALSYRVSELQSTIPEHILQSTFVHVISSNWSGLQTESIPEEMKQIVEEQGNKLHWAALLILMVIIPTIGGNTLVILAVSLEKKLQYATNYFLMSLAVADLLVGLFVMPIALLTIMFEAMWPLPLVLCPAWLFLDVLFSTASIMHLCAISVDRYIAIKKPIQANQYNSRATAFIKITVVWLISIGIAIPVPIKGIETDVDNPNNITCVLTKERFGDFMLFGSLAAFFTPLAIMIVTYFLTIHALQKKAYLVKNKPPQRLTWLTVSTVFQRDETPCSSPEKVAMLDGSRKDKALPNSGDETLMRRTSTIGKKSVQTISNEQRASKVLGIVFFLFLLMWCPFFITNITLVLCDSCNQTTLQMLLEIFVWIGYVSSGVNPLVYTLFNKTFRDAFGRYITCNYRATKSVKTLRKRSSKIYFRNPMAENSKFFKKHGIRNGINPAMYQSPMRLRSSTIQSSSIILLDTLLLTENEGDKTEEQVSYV

CC(=O)Oc1ccccc1C(=O)O [ASPIRIN]
Activity (Mus musculus [1]): 8.3

CCN(CC)CCOC(=O)c1cc(Cl)c(N)cc1OC
Ki [2]: 126 nM

COc1[nH]c2ccc(F)cc2c1C(=O)OCC1CCN(CCNS(C)(=O)=O)CC1
Activity (Mus musculus [3]): 12.9
Activity (Mus musculus [4]): 19.1
Activity (Mus musculus [5]): 13.2

c1ccc(CN2CCN(c3nc4ccsc4n4cccc34)CC2)cc1
IC50 [6]: > 10000 nM
IC50 [7]: 1.41 nM

CCCCN1CCC(COc2nc3ccsc3n3cccc23)CC1
Ki [6]: 20.9 nM
IC50 [8]: > 10000 nM
IC50 [9]: 166 nM
inhibition [10]: 100%
IC50 [11]: > 10000 nM
IC50 [12]: > 1000 nM
IC50 [13]: 52.5 nM
inhibition [14]: 31%
IC50 [15]: 29500 nM
IC50 [16]: 5250 nM

OCCN1CCN(CCCN2c3ccccc3Sc3ccc(Cl)cc32)CC1 [PERPHENAZINE]
Activity (Mus musculus [17]): Toxic

COc1cc(N)c(Cl)cc1C(=O)OCCCN1CCCCC1
Ki [18]: 31.6 nM
Ki [2]: 2000 nM

CCCCN1CCC(COC(=O)c2cc(Cl)c(N)c3c2OCCO3)CC1
Ki [18]: 0.0158 nM
Ki [2]: 158 nM

COC(=O)C(c1ccccc1)C1CCCCN1 (configuration not stated) [METHYLPHENIDATE]
Activity (Mus musculus [19]): Toxic

CCN1CCC(COc2nc3ccsc3n3cccc23)CC1
Ki [6]: 19.1 nM
IC50 [8]: > 10000 nM
IC50 [9]: 8130 nM
inhibition [10]: 84%
IC50 [11]: > 1000 nM
IC50 [12]: > 1000 nM
IC50 [13]: 9.77 nM
inhibition [14]: 42%
IC50 [15]: 5620 nM
IC50 [16]: > 100000 nM

CN1C(C(=O)Nc2ccccn2)=C(O)c2ccccc2S1(=O)=O [PIROXICAM]
Activity (Mus musculus [20]): 2.2

COC(=O)C1=CCCN(C)C1 [ARECOLINE]
Activity (Mus musculus [21]): 64%

COCCCN1CCC(NC(=O)c2cc(Cl)c(N)c3c2OCC3)CC1 [PRUCALOPRIDE]
Ki [2]: 3980 nM

CN1CC[C@]23c4c5ccc(O)c4O[C@H]2[C@@H](O)C=C[C@H]3[C@H]1C5 [MORPHINE]
Time (Mus musculus [22]): 26 s
Time (Mus musculus [23]): 30 s

CCCCN1CCC(CNC(=O)c2c3n(c4ccccc24)CCCO3)CC1 [PIBOSEROD]
Ki [2]: > 1000 nM

CCCCCNC(=N)N/N=C/c1c[nH]c2ccc(OC)cc12 [TEGASEROD]
Ki [18]: 3.98 nM
Ki [2]: > 10000 nM

Cn1cc(C(=O)OCC2CCN(CCNS(C)(=O)=O)CC2)c2ccccc21
Ki [18]: 0.158 nM
Activity (Mus musculus [3]): 14.3
Ki [2]: > 10000 nM
Activity (Mus musculus [4]): 21.1
Activity (Mus musculus [5]): 14.8

CN1[C@@H]2CC[C@H]1C[C@@H](OC(=O)c1c[nH]c3ccccc13)C2 [TROPISETRON]
Ki [18]: 200 nM
